A short description of this series: Toxicity liver stage against HepG2, at 10uM. The format is cell-based. Also noted: test concentration 10 uM, cell line HepG2-A16-CD81EGFP. To be noted: human, HepG2-A16-CD81EGFP cells; read-out: INHIBITION
The procedure, abridged:
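Uninfected HepG2-A16-CD81EGFP cells, 3 × 10^3 per well, 1536-well, plated on prespotted compound at 10 μM final, parasite-free screening media added to match infected plates; puromycin 10 μM positive, DMSO 0.5% negative; run in parallel with 48 h PbLuc assay at 37 °C, 5% CO2; viability by CellTiter-Glo luminescence, normalized to controls.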
As to `COc1ccc(-c2noc(C(N)CCSC)n2)cc1` (stereo not drawn), the cytotoxicity at 10 µM was -7.27%. `CC(=O)N1CCC2(CC1)CNc1ccc(F)cc12`: the cytotoxicity at 10 µM turned out to be 1.63%.

Regarding `O=C(c1cc(-c2ccn(CC3CC3)n2)n2ccccc12)N1CCOCC1`, the cytotoxicity at 10 µM is 9.76%. For the compound `CCN(CC)[C@@H]1CN(Cc2cnn(C)c2)[C@@H]2COC[C@H]12`, the cytotoxicity at 10 µM stood at 8.61%. Regarding `O=C(C1CC=CC1)N1CC[C@H]2[C@@H]1CCC(=O)N2c1ccccc1`, the cytotoxicity at 10 µM was 8.88%. Consider `Cc1c(COC(C)C)cccc1NC(=O)N1CCC(N2CCCC2)C1` (stereo not drawn), for which the cytotoxicity at 10 µM was -5.56%. As for `Cc1ccccc1CC(C)(C)NC(=O)c1cccc(OCC(N)=O)c1`, the cytotoxicity at 10 µM worked out at 2.93%. As for `O=C(Cc1cccs1)NS(=O)(=O)c1cccc2cnccc12`, the figure is -14.6%; as for `O=C(c1sccc1C1CC1)N1CCN(c2nccs2)CC1`, 1.41%. `CC(=O)c1c(F)cccc1NC1CCN(C(=O)C2CCCCC2)CC1`: the cytotoxicity at 10 µM worked out at 20.7%.

As for `CCS(=O)(=O)CC(=O)NC1CCc2nccn2C1` (stereo not drawn), the cytotoxicity at 10 µM was determined as 17.1%. With `COCCS(=O)(=O)N1CCN(c2cccc(O)c2)CC1`, the cytotoxicity at 10 µM amounted to 5.33%. `Cc1c(C(=O)NCCC(C)C)nnn1-c1cccc2c1CCN(C)C2`: the cytotoxicity at 10 µM amounted to 1.31%. For `CCC(C)(C)NC(=O)c1nnn(-c2cccc3c2CCN(C)C3)c1C`, the cytotoxicity at 10 µM was -0.663%. The figure for `O=C(CCN1CCC(C(=O)c2cc(F)ccc2F)CC1)NC1CCCC1` is 4.76%; for `CC(C)S(=O)(=O)NC(=O)c1cc(-c2cccc(Cl)c2)no1` it is 10%. For the compound `Cc1nn(C)c(N2CCOCC2)c1CNC(C)c1ccccn1` (stereo not drawn), the cytotoxicity at 10 µM was -10.7%. Regarding `Cc1cc(F)ccc1-n1cc(O)c(C(=O)NCC[S+](C)[O-])n1` (stereo not drawn), the cytotoxicity at 10 µM was 9.38%. On to `Cc1nnc2n1CCN(C(=O)CN1C(=O)C(C)Oc3ccccc31)C2` (stereo not drawn), for which the cytotoxicity at 10 µM is -0.905%. `COc1cc2c(c(OC)c1OC)CCN(CCn1nc(C)cc1C)CC2`: the cytotoxicity at 10 µM was 12.9%. In the case of `Cc1ccc(S(=O)(=O)NC(=O)CCOCc2ccccc2)s1`, the cytotoxicity at 10 µM is -11.2%. For the compound `Cc1cnn(CC(=O)NC2CCCc3cc(OC(F)F)ccc32)c1` (stereo not drawn), the cytotoxicity at 10 µM is -0.653%. Regarding `CNS(=O)(=O)c1ccc(CNC(=O)N(C)CC(O)COC)cc1` (stereo not drawn), the cytotoxicity at 10 µM was -1.22%. The figure for `CCN(C)C(C(=O)Nc1ccc2c(c1)CCC(=O)N2)c1ccccc1` (stereo not drawn) is -1.45%; for `COCC(C)N(C)C(=O)NC1CCN(S(C)(=O)=O)CC1` (stereo not drawn) it is 5.36%; for `Cc1cccc(N(CC(=O)N2CCCCC2)Cc2ccno2)c1` it is 3.1%. Regarding `CN1CC2(CCN(C(=O)Cn3ncc4ccccc4c3=O)CC2)OC1=O`, the cytotoxicity at 10 µM is -2.96%. Take `COc1cc(CN(Cc2ccccn2)CC(C)C)cc2c1OCO2`: the cytotoxicity at 10 µM is -16%. For `Cc1cc(C)n(CCC(=O)N2CCCCC2c2nccs2)n1` (stereo not drawn), the cytotoxicity at 10 µM stood at 10.3%.

With `Cc1c(CN2CC[C@@H](N3CCC(O)CC3)[C@H](O)C2)[nH]c2ccc(Cl)cc12`, the cytotoxicity at 10 µM is -3.96%. As for `CN1CCC2(CCC1=O)CCN(C(=O)Cc1ccc(O)c(F)c1)CC2`, the cytotoxicity at 10 µM is -8.99%. As for `Cc1nn(C)c2ncnc(N(C)CC3CCN(CC(C)C)C3)c12` (stereo not drawn), the figure is -5.79%. Regarding `Cc1nccn1-c1ccc(NC(=O)C2CCCN2Cc2c[nH]cn2)cc1` (stereo not drawn), the cytotoxicity at 10 µM is -15.2%.

Regarding `COc1ccnc(CN2CCC=C(C(C)NC(C)=O)C2)c1OC` (stereo not drawn), the cytotoxicity at 10 µM was -8.81%. For `CCC(=O)N(C)CC(=O)Nc1ccc(Br)cn1`, the cytotoxicity at 10 µM came to 7.48%. In the case of `CO[C@@H]1CCN(S(=O)(=O)N(C)C)[C@@H]2CN(Cc3cccnc3)C[C@@H]21`, the cytotoxicity at 10 µM is -1.91%.

On to `O=C(NC[C@H]1OC[C@@H]2CCN(C3CCOCC3)C[C@@H]21)c1ccncc1`, for which the cytotoxicity at 10 µM was 4.98%. As to `CCn1cc2c(n1)C(COC)CN(c1ccc(C)nn1)C2` (stereo not drawn), the cytotoxicity at 10 µM is 11.6%.
